# Published values of several laboratories.
# Compare with care: the assays were run in different laboratories.
SMILES,target or system,assay,test system,conditions,endpoint,result
S=P1(c2ccccc2)CCCCC1,HaCaT,"cell growth or viability, MTT",,72 h,IC50,> 100 µM
C#Cc1ccc(C=NNC(=O)c2ccc(Br)c(O)c2)c(O)c1,Cryptococcus neoformans,"microbial growth, broth dilution",,pH 7.4,MIC80,1 µg/mL
COc1cnc(OC)n2nc(NS(=O)(=O)c3c(OCC(F)F)cccc3C(F)(F)F)nc12,HaCaT,"cell growth or viability, CCK-8",,"6.25 µM, 72 h",inhibition,0.85%
N.N.[Cl][Pt][Cl],Daudi,"cell growth or viability, ATP luminescence",,72 h,IC50,0.86 µM
CC[C@H](C)C[C@H](C)CCCCCCCCC(=O)N[C@H]1C[C@@H](O)[C@@H](NCCN)NC(=O)[C@@H]2[C@@H](O)CCN2C(=O)[C@H]([C@H](O)CCN)NC(=O)[C@H]([C@H](O)[C@@H](O)c2ccc(O)cc2)NC(=O)[C@@H]2C[C@@H](O)CN2C(=O)[C@H]([C@@H](C)O)NC1=O,Nakaseomyces glabratus,"microbial growth, broth dilution",ATCC15126,48 h,MIC,0.25 µg/mL
O=C1CCP(c2ccccc2)CC1,HaCaT,"cell growth or viability, MTT",,72 h,IC50,73.3 µM
C#Cc1ccc(C(=O)NN=Cc2c(O)cccc2C#C)cc1,Cryptococcus neoformans,"microbial growth, broth dilution",,pH 7.4,MIC80,0.015 µg/mL
S=P1(C2CCCCC2)CCCCC1,HaCaT,"cell growth or viability, MTT",,72 h,IC50,> 100 µM
C#Cc1ccc(C=NNC(=O)c2ccc(COCC)cc2)c(O)c1,Cryptococcus neoformans,"microbial growth, broth dilution",,pH 7.4,MIC80,0.015 µg/mL
CC[C@@]1(O)C(=O)OCc2c1cc1n(c2=O)Cc2cc3ccccc3nc2-1,SNB-19,"cell growth or viability, SRB",,48 h,IC50,52.9 µM
